Data reported in ChEMBL document CHEMBL1124641, “Synthesis and antiinflammatory and analgesic activity of 5-aroyl-6-(methylthio)-1,2-dihydro-3H-pyrrolo[1,2-a]pyrrole-1-ca rboxyl ic acids and 1-methyl-4-(methylthio)-5-aroylpyrrole-2-acetic acids” (J Med Chem, 1989).

Key:
Mus musculus = experiment: Analgesic activity was assessed from the ability to inhibit phenylquinone-induced writhing in mouse […]; assay type: functional
Procedure, shortened: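 Mouse phenylquinone-induced writhing screen. Potency is expressed relative to aspirin (aspirin = 1), with 95% confidence limits where given.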

Rattus norvegicus [1] = experiment: Antiinflammatory activity assessed by inhibition of carrageenan-induced edema in rats […]; assay type: functional
[2] = Therapeutic ratio of MED GI erosion to that of ED30 of rat paw; assay type: ADME
Procedure, shortened: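 Ratio derived as the gastrointestinal erosion minimum effective dose divided by the ED30 from the carrageenan rat paw assay. The erosion dose (mg/kg per day) comes from a 7-day chronic dosing assay in rats.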

Rattus norvegicus [3] = species on record: Rattus norvegicus; experiment: Chronic gastrointestinal erosive activity in rats; assay type: functional; conditions: read-out: MED
Procedure, shortened: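 Chronic 7-day gastrointestinal erosion assay in rats with daily dosing. The read-out is the minimum effective dose for erosion (mg/kg per day), with 15 rats where stated.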

| Compound | ED50 (Mus musculus) | ED30 (Rattus norvegicus [1]) | selectivity ratio [2] | minimal effective dose (Rattus norvegicus [3]) |
| --- | --- | --- | --- | --- |
| CSc1cc2n(c1C(=O)c1ccc(Br)cc1)CCC2C(=O)O (stereo unspecified) | < 9 mg/kg | 26 mg/kg | – | – |
| CSc1cc2n(c1C(=O)c1ccc(F)cc1)CCC2C(=O)O (stereo unspecified) | 60 mg/kg | < 10 mg/kg | – | – |
| CCOc1ccc(C(=O)c2c(SC)cc(CC(=O)O)n2C)cc1 | 6 mg/kg | 3.6 mg/kg | – | – |
| CSc1cc2n(c1C(=O)c1ccc(OC(C)C)cc1)CCC2C(=O)O (stereo unspecified) | 1 mg/kg | < 1 mg/kg | – | – |
| COc1ccc(C(=O)c2c(SC)cc3n2CCC3C(=O)O)cc1 (stereo unspecified) | 50 mg/kg | < 10 mg/kg | – | – |
| CS(=O)(=O)c1cc2n(c1C(=O)c1ccc(Br)cc1)CCC2C(=O)O (stereo unspecified) | – | < 1 mg/kg | – | – |
| CSc1cc(CC(=O)O)n(C)c1C(=O)c1ccc(F)cc1 | 37 mg/kg | 0.5 mg/kg | – | – |
| CCc1ccc(C(=O)c2c(SC)cc3n2CCC3C(=O)O)cc1 (stereo unspecified) | 70 mg/kg | 16 mg/kg | – | – |
| CSc1cc2n(c1C(=O)c1ccc(C3CC3)cc1)CCC2C(=O)O (stereo unspecified) | 25 mg/kg | 13 mg/kg | – | – |
| CSc1ccc(C(=O)c2c(SC)cc3n2CCC3C(=O)O)cc1 (stereo unspecified) | 50 mg/kg | 10 mg/kg | – | – |
| CSc1cc(CC(=O)O)n(C)c1C(=O)c1ccc(Cl)cc1 | 56 mg/kg | 1.5 mg/kg | – | – |
| CSc1cc2n(c1C(=O)c1ccc(C(F)(F)F)cc1)CCC2C(=O)O (stereo unspecified) | 50 mg/kg | 15 mg/kg | – | – |
| CSc1cc(CC(=O)O)n(C)c1C(=O)c1ccc(C2CC2)cc1 | 30 mg/kg | 10 mg/kg | – | – |
| CCCc1ccc(C(=O)c2c(SC)cc3n2CCC3C(=O)O)cc1 (stereo unspecified) | 7 mg/kg | 2.5 mg/kg | – | – |
| CSc1cc2n(c1C(=O)c1ccc(C3CCCCC3)cc1)CCC2C(=O)O (stereo unspecified) | < 3 mg/kg | < 1 mg/kg | – | – |
| CCOc1ccc(C(=O)c2c(SC)cc3n2CCC3C(=O)O)cc1 (stereo unspecified) | < 13 mg/kg | 4 mg/kg | – | – |
| CSc1cc2n(c1C(=O)c1ccc(C)cc1)CCC2C(=O)O (stereo unspecified) | – | – | 4 | 19 mg/kg |
| CCCc1ccc(C(=O)c2c(SC)cc(CC(=O)O)n2C)cc1 | 5 mg/kg | 0.2 mg/kg | – | – |
| CSc1cc(CC(=O)O)n(C)c1C(=O)c1ccc(C)cc1 | – | – | > 4.5 | > 45 mg/kg |
| C=Cc1ccc(C(=O)c2c(SC)cc3n2CCC3C(=O)O)cc1 (stereo unspecified) | 38 mg/kg | 16 mg/kg | – | – |
| CSc1cc(CC(=O)O)n(C)c1C(=O)c1ccccc1 | > 11 mg/kg | 1 mg/kg | – | – |
| CSc1cc2n(c1C(=O)c1ccc(Cl)cc1)CCC2C(=O)O (stereo unspecified) | – | – | 3.5 | 1.5 mg/kg |
| CC(=O)Oc1ccccc1C(=O)O [ASPIRIN] | 70 mg/kg | – | – | – |
| O=C(c1ccccc1)c1ccc2n1CCC2C(=O)O (stereo unspecified) [KETOROLAC] | – | – | 18 | 5 mg/kg |
| COc1ccc2cc([C@H](C)C(=O)O)ccc2c1 [NAPROXEN] | – | – | 22 | 30 mg/kg/day |
| CCCCC1C(=O)N(c2ccccc2)N(c2ccccc2)C1=O [PHENYLBUTAZONE] | – | 15 mg/kg | – | – |
| Cc1cc(CC(=O)O)n(C)c1C(=O)c1ccc(Cl)cc1 [ZOMEPIRAC] | – | – | 17 | 10 mg/kg |
